Measurements published in ChEMBL document CHEMBL1961794, “Regulation of circadian behaviour and metabolism by synthetic REV-ERB agonists” (Nature, 2012).
The source made the active and inactive calls.

Tests used:
[1] = biological target: Hepatocyte nuclear factor 4-alpha (Homo sapiens) (UniProt P41235); assay: Effect on HNF4A(NR2A1) dependent reporter activity in HEK293 cells at 20 uM; format: cell-based
Summary of the method: (§1)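 Specificity panel covering all 48 human nuclear receptors. HEK293 cells cotransfected with Gal4 DNA-binding domain–nuclear receptor fusions and a luciferase reporter. Compound tested at a single 20 μM concentration. Mean ± s.e.m., n=3.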

[2] = biological target: Vitamin D3 receptor (Homo sapiens) (UniProt P11473); assay: Effect on VDR(NR1I1) dependent reporter activity in HEK293 cells at 20 uM; format: cell-based
Summary of the method: (§2)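 Cotransfection assay in HEK293 cells with Gal4 DNA-binding domain–nuclear receptor fusions, covering a panel of all 48 human nuclear receptors. Compounds were tested at 20 μM, with reporter luciferase as the read-out. Mean ± s.e.m., n=3.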

[3] = biological target: Oxysterols receptor LXR-alpha (Homo sapiens) (UniProt Q13133); assay: Effect on LXRA(NR1H3) dependent reporter activity in HEK293 cells at 20 uM; format: cell-based; summary of the method: as §1
[4] = biological target: Nuclear receptor subfamily 4 group A member 2 (Homo sapiens) (UniProt P43354); assay: Effect on NURR1(NR4A2) dependent reporter activity in HEK293 cells at 20 uM; format: cell-based; summary of the method: as §1
Sequence of Nuclear receptor subfamily 4 group A member 2 (Homo sapiens) (P43354 whole entry): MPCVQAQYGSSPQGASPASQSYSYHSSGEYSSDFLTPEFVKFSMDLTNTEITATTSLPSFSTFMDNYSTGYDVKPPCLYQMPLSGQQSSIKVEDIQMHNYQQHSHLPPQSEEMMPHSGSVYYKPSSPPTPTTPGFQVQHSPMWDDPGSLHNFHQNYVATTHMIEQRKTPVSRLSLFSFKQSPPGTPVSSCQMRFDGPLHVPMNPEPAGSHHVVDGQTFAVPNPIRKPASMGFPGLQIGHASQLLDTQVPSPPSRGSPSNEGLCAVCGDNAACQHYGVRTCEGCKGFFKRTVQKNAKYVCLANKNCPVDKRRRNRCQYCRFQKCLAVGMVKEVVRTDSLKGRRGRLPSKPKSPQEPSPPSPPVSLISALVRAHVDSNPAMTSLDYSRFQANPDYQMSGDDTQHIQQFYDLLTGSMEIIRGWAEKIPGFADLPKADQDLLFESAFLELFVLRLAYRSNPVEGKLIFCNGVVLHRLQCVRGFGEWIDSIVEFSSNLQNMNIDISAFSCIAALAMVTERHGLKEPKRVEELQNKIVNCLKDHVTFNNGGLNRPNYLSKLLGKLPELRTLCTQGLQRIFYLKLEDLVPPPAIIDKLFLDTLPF

[5] = biological target: Nuclear receptor subfamily 0 group B member 2 (Homo sapiens) (UniProt Q15466); assay: Effect on SHP(NR0B2) dependent reporter activity in HEK293 cells at 20 uM; format: cell-based; summary of the method: as §2
Sequence of Nuclear receptor subfamily 0 group B member 2 (Homo sapiens) (Q15466 whole entry): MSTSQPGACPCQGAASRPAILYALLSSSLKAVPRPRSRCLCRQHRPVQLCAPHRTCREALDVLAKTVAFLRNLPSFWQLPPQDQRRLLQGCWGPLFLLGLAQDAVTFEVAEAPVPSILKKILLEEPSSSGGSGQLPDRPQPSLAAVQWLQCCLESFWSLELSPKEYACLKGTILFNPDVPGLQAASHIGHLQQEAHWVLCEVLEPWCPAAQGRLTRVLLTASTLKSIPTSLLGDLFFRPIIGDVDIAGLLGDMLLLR

[6] = biological target: Nuclear receptor subfamily 1 group I member 3 (Homo sapiens, UniProt Q14994); assay: Effect on CAR(NR1I3) dependent reporter activity in HEK293 cells at 20 uM; format: cell-based; conditions: hek293, 20 µM; summary of the method: as §1
Sequence of Nuclear receptor subfamily 1 group I member 3 (Q14994 whole entry): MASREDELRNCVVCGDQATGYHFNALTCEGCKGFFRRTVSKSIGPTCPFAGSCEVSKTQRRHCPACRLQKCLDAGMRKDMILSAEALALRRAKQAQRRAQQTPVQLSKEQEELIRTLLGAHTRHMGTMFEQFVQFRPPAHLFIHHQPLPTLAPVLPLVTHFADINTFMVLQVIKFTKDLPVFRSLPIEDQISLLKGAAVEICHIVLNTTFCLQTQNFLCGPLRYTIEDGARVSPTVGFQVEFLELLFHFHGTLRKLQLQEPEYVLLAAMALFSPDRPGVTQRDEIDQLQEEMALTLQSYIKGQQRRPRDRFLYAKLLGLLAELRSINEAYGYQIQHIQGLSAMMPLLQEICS

[7] = biological target: Nuclear receptor ROR-alpha (Homo sapiens) (UniProt P35398); assay: Effect on RORA(NR1F1) dependent reporter activity in HEK293 cells at 20 uM; format: cell-based; summary of the method: as §1
[8] = Plasma concentration after 8 hours at 10mg/kg ip dose (10mg/ml suspension in 10%DMSO/10%Tween80); format: ADME, organism-based; conditions: mouse, read-out: Conc_plasma
Summary of the method: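 Mice received a single 10 mg/kg i.p. dose as a 10 mg/ml suspension in DMSO/Tween80/water (10/10/80). Plasma was sampled at 1, 2, 4 and 8 h post-injection and drug concentration reported in μM. Mean ± s.e.m., n=3.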

[9] = biological target: Bile acid receptor (Homo sapiens) (UniProt Q96RI1); assay: Effect on BAR(NR1H4) dependent reporter activity in HEK293 cells at 20 uM; format: cell-based; summary of the method: as §1
Sequence of Bile acid receptor (Homo sapiens) (Q96RI1 whole entry): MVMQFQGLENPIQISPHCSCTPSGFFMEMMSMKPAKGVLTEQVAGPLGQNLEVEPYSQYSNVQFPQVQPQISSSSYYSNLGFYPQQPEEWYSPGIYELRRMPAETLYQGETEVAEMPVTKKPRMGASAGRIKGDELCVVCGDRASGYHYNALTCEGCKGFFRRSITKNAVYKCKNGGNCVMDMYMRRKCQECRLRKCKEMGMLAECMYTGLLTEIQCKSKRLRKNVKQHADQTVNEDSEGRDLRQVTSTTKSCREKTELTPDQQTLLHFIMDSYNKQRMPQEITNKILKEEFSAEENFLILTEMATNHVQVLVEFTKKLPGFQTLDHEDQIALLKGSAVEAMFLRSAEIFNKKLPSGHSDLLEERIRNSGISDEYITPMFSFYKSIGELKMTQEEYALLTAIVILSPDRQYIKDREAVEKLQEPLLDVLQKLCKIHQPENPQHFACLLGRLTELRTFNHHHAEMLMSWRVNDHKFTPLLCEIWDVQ

Mus musculus [10] = assay: Decreased expression of REV-ERB responsive gene Srebf1 in mouse liver after 6 days at 100 mg/kg; format: functional, organism-based; design: dose 100 mg/kg
[11] = biological target: Nuclear receptor subfamily 6 group A member 1 (Homo sapiens) (UniProt Q15406); assay: Effect on GCNF(NR6A1) dependent reporter activity in HEK293 cells at 20 uM; format: cell-based; summary of the method: as §1
Mus musculus [12] = assay: Decreased expression of REV-ERB responsive gene Cyp7a1 in mouse liver after 6 days at 100 mg/kg; format: functional, organism-based; design: dose 100 mg/kg
[13] = Plasma concentration after 2 hours at 100mg/kg ip dose (10mg/ml solution in 15% Cremophor); format: ADME, organism-based; conditions: mouse, read-out: Conc_plasma
Summary of the method: (§3)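 Single 100 mg/kg i.p. dose given to mice as a 10 mg/ml solution in 15% Cremophor. Plasma drug concentration (μM) was measured at 2 and 8 h post-injection. Mean ± s.e.m., n=3.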

[14] = biological target: Thyroid hormone receptor beta (Homo sapiens) (UniProt P10828); assay: Effect on THRB(NR1A2) dependent reporter activity in HEK293 cells at 20 uM; format: cell-based; summary of the method: as §2
[15] = biological target: Steroid hormone receptor ERR1 (Homo sapiens) (UniProt P11474); assay: Effect on ERR1(NR3B1) dependent reporter activity in HEK293 cells at 20 uM; format: cell-based; summary of the method: as §1
Sequence of Steroid hormone receptor ERR1 (Homo sapiens) (P11474 whole entry): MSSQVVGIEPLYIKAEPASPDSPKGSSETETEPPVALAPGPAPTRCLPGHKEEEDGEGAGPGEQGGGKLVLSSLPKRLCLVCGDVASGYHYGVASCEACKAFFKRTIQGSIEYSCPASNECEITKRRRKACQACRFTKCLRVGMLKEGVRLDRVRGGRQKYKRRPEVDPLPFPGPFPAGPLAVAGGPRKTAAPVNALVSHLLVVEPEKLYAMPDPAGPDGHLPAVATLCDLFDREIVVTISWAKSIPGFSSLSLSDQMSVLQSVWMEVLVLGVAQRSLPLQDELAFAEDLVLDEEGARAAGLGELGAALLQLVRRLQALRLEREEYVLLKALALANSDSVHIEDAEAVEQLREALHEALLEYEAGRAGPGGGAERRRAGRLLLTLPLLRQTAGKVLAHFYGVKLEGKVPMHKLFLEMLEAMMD

[16] = biological target: Nuclear receptor subfamily 4 group A member 3 (Homo sapiens) (UniProt Q92570); assay: Effect on NOR1(NR4A3) dependent reporter activity in HEK293 cells at 20 uM; format: cell-based; summary of the method: as §1
Sequence of Nuclear receptor subfamily 4 group A member 3 (Homo sapiens) (Q92570 whole entry): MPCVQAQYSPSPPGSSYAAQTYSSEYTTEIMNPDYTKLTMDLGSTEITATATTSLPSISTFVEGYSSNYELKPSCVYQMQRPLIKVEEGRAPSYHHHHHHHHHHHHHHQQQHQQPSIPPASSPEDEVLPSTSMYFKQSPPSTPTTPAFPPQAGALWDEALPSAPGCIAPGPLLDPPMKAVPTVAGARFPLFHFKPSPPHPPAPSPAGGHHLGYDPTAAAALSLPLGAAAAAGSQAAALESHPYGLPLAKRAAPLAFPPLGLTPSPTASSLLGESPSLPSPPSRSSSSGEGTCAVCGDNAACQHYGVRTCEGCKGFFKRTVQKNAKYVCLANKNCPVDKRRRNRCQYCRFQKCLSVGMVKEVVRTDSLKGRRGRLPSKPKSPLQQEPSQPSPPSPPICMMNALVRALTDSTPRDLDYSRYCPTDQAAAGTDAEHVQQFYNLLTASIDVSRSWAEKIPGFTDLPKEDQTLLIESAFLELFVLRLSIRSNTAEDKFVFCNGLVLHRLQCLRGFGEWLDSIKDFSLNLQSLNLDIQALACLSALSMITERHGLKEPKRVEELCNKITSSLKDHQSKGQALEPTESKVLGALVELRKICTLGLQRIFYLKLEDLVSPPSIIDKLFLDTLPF

[17] = biological target: Steroid hormone receptor ERR2 (Homo sapiens) (UniProt O95718); assay: Effect on ERR2(NR3B2) dependent reporter activity in HEK293 cells at 20 uM; format: cell-based; summary of the method: as §1
Sequence of Steroid hormone receptor ERR2 (Homo sapiens) (O95718 whole entry): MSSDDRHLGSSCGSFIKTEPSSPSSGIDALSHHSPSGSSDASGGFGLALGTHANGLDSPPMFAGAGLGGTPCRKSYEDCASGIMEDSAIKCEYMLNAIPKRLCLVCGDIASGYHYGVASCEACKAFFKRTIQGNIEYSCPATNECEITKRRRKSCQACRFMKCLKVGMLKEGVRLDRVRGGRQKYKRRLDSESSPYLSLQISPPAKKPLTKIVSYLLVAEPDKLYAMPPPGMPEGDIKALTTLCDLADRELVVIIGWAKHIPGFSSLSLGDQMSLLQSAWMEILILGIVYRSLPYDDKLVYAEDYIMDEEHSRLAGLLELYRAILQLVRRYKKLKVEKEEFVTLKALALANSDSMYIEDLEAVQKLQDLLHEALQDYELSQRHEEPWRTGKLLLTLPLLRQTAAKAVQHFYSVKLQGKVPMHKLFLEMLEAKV

[18] = biological target: Retinoic acid receptor gamma (Homo sapiens) (UniProt P13631); assay: Effect on RARG(NR1B3) dependent reporter activity in HEK293 cells at 20 uM; format: cell-based; summary of the method: as §1
[19] = biological target: Nuclear receptor subfamily 2 group E member 1 (Homo sapiens) (UniProt Q9Y466); assay: Effect on TLX(NR2E1) dependent reporter activity in HEK293 cells at 20 uM; format: cell-based; summary of the method: as §2
Sequence of Nuclear receptor subfamily 2 group E member 1 (Homo sapiens) (Q9Y466 whole entry): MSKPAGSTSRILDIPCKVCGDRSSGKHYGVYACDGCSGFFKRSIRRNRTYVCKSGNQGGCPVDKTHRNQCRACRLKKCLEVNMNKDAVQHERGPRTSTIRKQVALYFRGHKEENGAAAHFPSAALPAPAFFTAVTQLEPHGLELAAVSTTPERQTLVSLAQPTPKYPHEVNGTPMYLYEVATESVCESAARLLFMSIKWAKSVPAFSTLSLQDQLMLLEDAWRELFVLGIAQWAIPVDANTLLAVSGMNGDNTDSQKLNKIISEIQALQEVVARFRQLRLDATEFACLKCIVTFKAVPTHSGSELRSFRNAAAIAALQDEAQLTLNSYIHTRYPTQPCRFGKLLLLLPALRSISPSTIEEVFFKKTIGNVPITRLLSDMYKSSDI

[20] = biological target: Nuclear receptor subfamily 4immunitygroup A member 1 (Homo sapiens) (UniProt P22736); assay: Effect on GFRP1(NR4A1) dependent reporter activity in HEK293 cells at 20 uM; format: cell-based; summary of the method: as §1
[21] = Plasma concentration after 8 hours at 100mg/kg ip dose (10mg/ml solution in 15% Cremophor); format: ADME, organism-based; conditions: mouse, read-out: Conc_plasma; summary of the method: as §3
[22] = biological target: Estrogen receptor beta (Homo sapiens) (UniProt Q92731); assay: Effect on ESR2(NR3A2) dependent reporter activity in HEK293 cells at 20 uM; format: cell-based; summary of the method: as §1
[23] = biological target: Nuclear receptor subfamily 5 group A member 2 (Homo sapiens) (UniProt O00482); assay: Effect on CPF(NR5A2) dependent reporter activity in HEK293 cells at 20 uM; format: cell-based; summary of the method: as §1
[24] = biological target: Retinoic acid receptor RXR-alpha (Homo sapiens) (UniProt P19793); assay: Effect on RXRA(NR2B1) dependent reporter activity in HEK293 cells at 20 uM; format: cell-based; summary of the method: as §1
[25] = biological target: Retinoic acid receptor RXR-gamma (Homo sapiens) (UniProt P48443); assay: Effect on RXRG(NR2B3) dependent reporter activity in HEK293 cells at 20 uM; format: cell-based; summary of the method: as §1
Sequence of Retinoic acid receptor RXR-gamma (Homo sapiens) (P48443 whole entry): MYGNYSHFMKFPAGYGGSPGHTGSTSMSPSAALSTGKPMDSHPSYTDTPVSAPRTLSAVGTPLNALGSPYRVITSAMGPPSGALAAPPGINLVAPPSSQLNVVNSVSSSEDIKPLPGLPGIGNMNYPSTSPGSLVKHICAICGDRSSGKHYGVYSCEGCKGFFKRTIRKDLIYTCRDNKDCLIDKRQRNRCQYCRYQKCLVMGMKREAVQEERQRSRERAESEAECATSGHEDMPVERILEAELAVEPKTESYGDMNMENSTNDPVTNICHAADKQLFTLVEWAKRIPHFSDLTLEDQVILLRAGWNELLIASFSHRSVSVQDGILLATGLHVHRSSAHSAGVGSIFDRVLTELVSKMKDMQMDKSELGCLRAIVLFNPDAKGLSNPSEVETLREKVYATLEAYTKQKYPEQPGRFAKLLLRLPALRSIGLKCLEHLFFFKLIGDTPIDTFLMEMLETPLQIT

[26] = biological target: Photoreceptor-specific nuclear receptor (Homo sapiens) (UniProt Q9Y5X4); assay: Effect on PNR(NR2E3) dependent reporter activity in HEK293 cells at 20 uM; format: cell-based; summary of the method: as §1
[27] = biological target: Estrogen receptor (Homo sapiens) (UniProt P03372); assay: Effect on ESR1(NR3A1) dependent reporter activity in HEK293 cells at 20 uM; format: cell-based; summary of the method: as §1
[28] = biological target: Oxysterols receptor LXR-beta (Homo sapiens) (UniProt P55055); assay: Effect on LXRB(NR1H2) dependent reporter activity in HEK293 cells at 20 uM; format: cell-based; summary of the method: as §1
[29] = biological target: Retinoic acid receptor beta (Homo sapiens) (UniProt P10826); assay: Effect on RARB(NR1B2) dependent reporter activity in HEK293 cells at 20 uM; format: cell-based; summary of the method: as §1
Sequence of Retinoic acid receptor beta (Homo sapiens) (P10826 whole entry): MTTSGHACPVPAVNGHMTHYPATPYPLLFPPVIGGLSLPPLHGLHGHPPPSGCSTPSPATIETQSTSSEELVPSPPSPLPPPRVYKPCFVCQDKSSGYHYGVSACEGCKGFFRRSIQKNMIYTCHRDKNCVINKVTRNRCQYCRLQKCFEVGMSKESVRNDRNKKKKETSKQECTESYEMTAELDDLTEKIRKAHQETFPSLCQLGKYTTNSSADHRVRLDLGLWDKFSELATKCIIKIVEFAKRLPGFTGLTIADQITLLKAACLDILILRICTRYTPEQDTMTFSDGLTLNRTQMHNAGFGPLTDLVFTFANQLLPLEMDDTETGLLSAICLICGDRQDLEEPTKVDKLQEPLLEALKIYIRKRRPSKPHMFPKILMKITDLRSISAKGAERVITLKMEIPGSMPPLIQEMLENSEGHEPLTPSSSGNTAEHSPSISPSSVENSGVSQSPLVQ

[30] = Brain concentration after 8 hours at 10mg/kg ip dose (10mg/ml suspension in 10%DMSO/10%Tween80); format: ADME, organism-based; conditions: mouse
Summary of the method: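 Mice given a single 10mg/kg i.p. dose as a 10mg/ml suspension in 10/10/80 DMSO/Tween80/water. Brain levels (μM) measured at 2h and 8h post injection, with plasma sampled at 1, 2, 4 and 8h. Mean ± s.e.m., n=3.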

[31] = biological target: Nuclear receptor ROR-beta (Homo sapiens) (UniProt Q92753); assay: Effect on RORB(NR1F2) dependent reporter activity in HEK293 cells at 20 uM

Sequence of Hepatocyte nuclear factor 4-alpha (Homo sapiens) (P41235 whole entry, the tested form may be a part): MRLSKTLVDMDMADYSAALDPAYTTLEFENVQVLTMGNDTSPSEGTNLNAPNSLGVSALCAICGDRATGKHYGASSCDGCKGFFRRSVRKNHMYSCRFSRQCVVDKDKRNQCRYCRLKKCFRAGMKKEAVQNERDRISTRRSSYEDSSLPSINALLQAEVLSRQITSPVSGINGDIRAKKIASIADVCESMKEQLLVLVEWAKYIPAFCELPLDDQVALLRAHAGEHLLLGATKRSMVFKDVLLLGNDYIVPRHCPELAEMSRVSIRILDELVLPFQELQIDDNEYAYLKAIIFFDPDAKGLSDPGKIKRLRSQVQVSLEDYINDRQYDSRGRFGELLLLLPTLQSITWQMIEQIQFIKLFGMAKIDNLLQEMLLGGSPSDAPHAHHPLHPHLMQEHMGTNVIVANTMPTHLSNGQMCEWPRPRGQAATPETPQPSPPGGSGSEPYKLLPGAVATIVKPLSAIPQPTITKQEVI

CCOC(=O)N1CCC(CN(Cc2ccc(Cl)cc2)Cc2ccc([N+](=O)[O-])s2)C1 (configuration not stated) [SR9009]
22900 nM: concentration at 2 h [13]
110 nM: concentration at 8 h ([30]; brain, read-out: Conc_brain)
130 nM: concentration at 8 h [8]
active: Reduced_Srebf1_gene_exp (Mus musculus [10]) | Reduced_Cyp7a1_gene_exp (Mus musculus [12])
Not Active: Inhibition [6]
inactive: inhibition [1] | inhibition [2] | inhibition [3] | inhibition [4] | inhibition [5] | inhibition [7] | inhibition [9] | inhibition [11] | inhibition [14] | inhibition [15] | inhibition [16] | inhibition [17] | inhibition [18] | inhibition [19] | inhibition [20] | inhibition [22] | inhibition [23] | inhibition [24] | inhibition [25] | inhibition [26] | inhibition [27] | inhibition [28] | inhibition [29] | inhibition [31]
1500 nM: concentration at 8 h [21]

CCCCCNC(=O)N1CCC(CN(Cc2ccc(Cl)cc2)Cc2ccc([N+](=O)[O-])s2)C1 (configuration not stated) [SR9011]
Not Detected: Conc_brain ([30]; in vivo, 8 h)
740 nM: concentration at 8 h [21]
15300 nM: concentration at 2 h [13]
10 nM: concentration at 8 h [8]
Not Active: Inhibition [6]
active: Reduced_Srebf1_gene_exp (Mus musculus [10]) | Reduced_Cyp7a1_gene_exp (Mus musculus [12])
inactive: inhibition [1] | inhibition [2] | inhibition [3] | inhibition [4] | inhibition [5] | inhibition [7] | inhibition [9] | inhibition [11] | inhibition [14] | inhibition [15] | inhibition [16] | inhibition [17] | inhibition [18] | inhibition [19] | inhibition [20] | inhibition [22] | inhibition [23] | inhibition [24] | inhibition [25] | inhibition [26] | inhibition [27] | inhibition [28] | inhibition [29] | inhibition [31]
